{"source": "paper PMC7135742", "about": "(Nature biomedical engineering, 2020)", "key": {"[1]": {"tested_on": "pANXA2 in 4T1 cells", "assay": "Western blot of pANXA2 levels after insulin / PP2 treatment", "format": "cell-based, murine", "settings": "100 nM insulin 4 h, PP2 co-administration", "summary_of_the_method": "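4T1 murine breast cancer cells serum-starved overnight, then treated with 100 nM insulin for 4 h or with PP2, following the same protocol as the insulin imaging study. Cells lysed by ultrasonic homogenisation in RIPA buffer (10 mM Tris-HCl, pH 8.0), and lysates resolved by SDS-PAGE and immunoblotted for pANXA2.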"}, "[2]": {"tested_on": "A549, MDA-MB-231, and 4T1", "assay": "Cellular uptake by fluorescence microscopy, solid cancer cell lines", "format": "cell-based", "settings": "1 μM cypate, all cells", "summary_of_the_method": "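Cells were grown in medium with 10% FBS and penicillin/streptomycin (37°C, 5% CO2), then seeded overnight on 8-chamber slides. Compound stock was made in 20% DMSO in PBS (pH 7.4) and diluted into medium to 1 µM final, then incubated at 37°C for several time points. SYTO 13 nuclear stain was added for 45 min at 37°C before epifluorescence or confocal imaging.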"}, "[3]": {"tested_on": "tumours", "settings": "cited from earlier work"}, "[4]": {"tested_on": "4T1 luc/GFP cells", "assay": "In vitro blocking study of LS301 uptake", "format": "cell-based, murine", "settings": "24 h, LS301 1 µM, blocking agent 50 µM"}, "[5]": {"target": "LS301 (cypate-cyclic(DCys-Gly-Arg-Asp-Ser-Pro-Cys)-Lys-OH)", "assay": "MST"}, "[6]": {"target": "LS301", "assay": "MST of LS301 with whole-cell lysate", "settings": "reference: lysate of insulin-stimulated 4T1 cells; sites Y23"}}}
{"compound": "CC(C)(C)n1nc(-c2ccc(Cl)cc2)c2c(N)ncnc21", "note": "[PP2]", "values": [{"measurement": "effect on pANXA2 levels in 4T1 cells", "setting": "[1]", "value": "this effect was suppressed"}]}
{"compound": "CC1(C)C(/C=C/C=C/C=C/C=C2/N(CCC(=O)O)c3ccc4ccccc4c3C2(C)C)=[N+](CCC(=O)[O-])c2ccc3ccccc3c21", "note": "[cypate]", "values": [{"measurement": "cellular retention of cypate alone", "setting": "[2]", "value": "only transient retention in all cells"}]}
{"compound": "Cypate-GRDSPK", "values": [{"measurement": "retention of Cypate-GRDSPK in tumours", "setting": "[3]", "value": "the retention was transient"}]}
{"compound": "LCKLSL", "values": [{"measurement": "blocking of LS301 binding and internalization in cells", "setting": "[4]", "value": "inhibited the binding and internalization of LS301 in cells"}]}
{"compound": "Purified pANXA2 protein (Annexin A2 phosphorylated at tyrosine 23) (from UniProt P07355 1-339) (natural protein)", "values": [{"measurement": "Kd", "setting": "[5]", "value": 0.075, "unit": "nM"}]}
{"compound": "Purified ANXA2 protein (Annexin A2) (from UniProt P07355 1-339) (natural protein)", "values": [{"measurement": "Kd", "setting": "[5]", "value": 0.389, "unit": "nM"}]}
{"compound": "ANXA2 (endogenous, 4T1 cells) (from UniProt P07356) lysate of PP2-treated 4T1 cells", "values": [{"measurement": "KD", "setting": "[6]", "value": "weaker; reference 0.017 ± 0.004 nM"}]}
{"compound": "insulin: stimulates tyrosine-23 phosphorylation of ANXA2", "values": [{"measurement": "effect on pANXA2 levels in 4T1 cells", "setting": "[1]", "value": "increased levels of pANXA2 relative to unstimulated cells"}]}
